In ChEMBL document CHEMBL4513216, “Probing the Open Global Health Chemical Diversity Library for Multistage-Active Starting Points for Next-Generation Antimalarials” (ACS Infect Dis, 2020) one finds cytotoxicity data, which are given here for 72 molecules.

A short description of the series: Toxicity liver stage against HepG2, at 10uM. The note with it: human, HepG2-A16-CD81EGFP cells; read-out: INHIBITION
The format is cell-based. Details: test concentration 10 uM, cell line HepG2-A16-CD81EGFP. The gist of the method:
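Uninfected HepG2-A16-CD81EGFP cells, 3 × 10^3 per well, 1536-well, plated on prespotted compound at 10 μM final, parasite-free screening media added to match infected plates; puromycin 10 μM positive, DMSO 0.5% negative; run in parallel with 48 h PbLuc assay at 37 °C, 5% CO2; viability by CellTiter-Glo luminescence, normalized to controls.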
For the molecule `Cc1ccc(NC2CCN(C(=O)CCC3CCCO3)CC2)nn1` (configuration not stated), the cytotoxicity at 10 µM was -1.2%.
To `CNc1ncccc1CN1CCCCC1c1ccnc(N)n1` (configuration not stated) belongs -12.3%.
To `COCCCn1ccc(NS(=O)(=O)c2cc(F)c(C)cc2F)n1` belongs 19.1%; to `C[C@@H]1CN(S(C)(=O)=O)C[C@]12CCN(Cc1cccnc1)C2=O`, 0.169%.
Take `Cc1cc(CN2C[C@@H]3CN(C(=O)c4cccn4C)CCO[C@@H]3C2)no1`: the cytotoxicity at 10 µM was -148%.
The result for `CCOC1CCN(C(=O)c2c(Cl)c3ccccc3n2C)CC1` reads 6.56%; that for `CC(C)c1ncc(CN2CCOC(C(=O)Nc3ccccc3)C2)cn1` (configuration not stated), -25.3%.
To `Cc1nc2c(c(NCc3nc4ccccc4s3)n1)CCNCC2` belongs -37.8%; to `CC(C)Cc1nc(CS(=O)(=O)C(C)C(=O)N2CCOCC2)no1` (configuration not stated), 3.13%.
As to `CCCS(=O)(=O)N1CCN(Cc2ccco2)CC1`, the cytotoxicity at 10 µM is 4.28%.
As to `COCc1nn(C(C)C)c2c1CCN(Cc1ccoc1)C2`, the cytotoxicity at 10 µM worked out at 3.33%.
The result for `c1cnn(CCNCc2csc(-c3ccc4c(c3)OCO4)n2)c1` reads 4.12%; that for `COc1cccc2c1OCC(C(=O)N(C)CCCc1cnn(C)c1)C2` (configuration not stated), -2.98%.
The result for `NC(=O)c1cn[nH]c1NC(=O)c1ccc2c(c1)OCO2` reads 1.03%.
To `CCc1cnc(N2C[C@@H]3C[C@H](C(=O)NC)[C@H](C2)O3)nc1` belongs 9.76%.
`Cc1cccc(O[C@H]2COCCN(Cc3sc(C)nc3C)C2)n1`: the cytotoxicity at 10 µM was -1.5%.
To `COc1cccc2c1OCC(C(=O)N(Cc1ccncc1)CC(C)C)C2` (configuration not stated) belongs -13.9%; to `CCc1nc2n(n1)CC(NCC(=O)Nc1ccc(Cl)cn1)CC2` (configuration not stated), -10.3%; to `CS(=O)(=O)N1CCC2(COCc3cnc(-c4ccccc4)nc32)C1` (configuration not stated), 1.22%.
The result for `c1cc(CO[C@@H]2CC[C@H]3[C@H]2OCCN3Cc2ccoc2)ccn1` reads 10.8%; that for `Cc1noc(C(C)C)c1C(=O)NS(=O)(=O)c1ccc(Cl)cc1`, -8.59%.
The result for `Cn1ncc2c1C(COCC1CC1)CN(C(=O)Cc1ccsc1)C2` (configuration not stated) reads 10.1%.
Turning to `O=C(NCCCN1CCCC1=O)c1ccc(-n2ccc3ccccc32)s1`, the cytotoxicity at 10 µM amounted to 6.69%.
In the case of `CCOC(=O)N1CCC(NC(C)Cc2cc(C)n[nH]2)CC1` (configuration not stated), the cytotoxicity at 10 µM was -2.65%.
In the case of `N#CC(NC(=O)CCCOc1cccnc1)c1ccccc1Cl` (configuration not stated), the cytotoxicity at 10 µM was determined as 4.26%.
The result for `c1cnn(CC2CN(c3ncnc4[nH]ccc34)CCO2)c1` (configuration not stated) reads -8.81%; that for `CNC(=O)c1ccc(OC)c(NCc2noc(-c3cccs3)n2)c1`, 2.76%; that for `O=C(c1cc(Cl)ccc1F)N1CCCC1Cn1cccn1` (configuration not stated), 8.36%.
Regarding `c1ccc(CCCN2CC[C@H](c3nnc(-c4ccccc4)o3)C2)cc1`, the cytotoxicity at 10 µM was found to be 4.77%.
As for `CCNc1ccnc(-c2ccnc3c2ccn3C)n1`, the cytotoxicity at 10 µM turned out to be 11.2%.
Take `O=C(CNC1CCc2ncnn2C1)N(C1=CCCCC1)C1CC1` (configuration not stated): the cytotoxicity at 10 µM was -8.07%.
Turning to `CCN(Cc1cccc2c1OCO2)C(=O)Nc1ccccn1`, the cytotoxicity at 10 µM is -21.7%.
As to `Cc1noc(C(C)C)c1C(=O)NS(=O)(=O)c1cccnc1`, the cytotoxicity at 10 µM was determined as 0.345%.
Turning to `CC(CN1CCC(c2ccccc2)CC1)n1cnc2ccccc21` (configuration not stated), the cytotoxicity at 10 µM was 15.5%.
With `CC(c1cccc(-c2cn(Cc3ccoc3)nn2)c1)N(C)C` (configuration not stated), the cytotoxicity at 10 µM came out at 1.35%.
The result for `CC(C)NC(=O)c1n[nH]c(-n2cnnc2)n1` reads 1.08%.
With `COCC1(C(=O)N[C@H]2CN(c3nnc(C)s3)C[C@@H]2C2CC2)CCC1`, the cytotoxicity at 10 µM was -129%.
The result for `Cc1ccc(C2CSCCN2C(=O)c2ccnc(N(C)C)c2)o1` (configuration not stated) reads 12.8%; that for `CCCN1CCN(Cc2cc(Cl)cc(Cl)c2)[C@H]2CS(=O)(=O)C[C@H]21`, -2.45%.
To `Cc1cccc(C(=O)NCCCN2CCc3ccccc3C2)c1C` belongs -4.71%; to `O=C(NCCc1nnc2n1CCC2)NCC1(c2ccccc2F)CC1`, 0.833%; to `COCC1CC2(CCNCC2)CN1c1ncccn1` (configuration not stated), 7.51%.
With `CN(Cc1nc2c(cnn2C)c(=O)[nH]1)Cc1ccc(F)cc1F`, the cytotoxicity at 10 µM is -1.29%.
To `CCOCc1nnc2n1CCN(Cc1c(C)noc1C)CC2` belongs -95.3%.
On to `Cn1ccc2c(C(=O)N3CCC(C(N)=O)CC3)cccc21`, for which the cytotoxicity at 10 µM was found to be 2.92%.
To `COCCn1cncc1CN1CCCC(C(=O)Cc2ccccc2)C1` (configuration not stated) belongs -6.55%; to `CC(C)c1nn(C)c(Cl)c1CNCC(=O)N1CCN(C)CC1`, 2.2%; to `Cc1c(C(=O)NC2(C#N)CCSC2)nnn1-c1ccccc1Cl` (configuration not stated), -5.34%.
To `CCc1n[nH]c(C2CN(C(=O)c3cc(C(N)=O)cs3)CCO2)n1` (configuration not stated) belongs -17.5%; to `CCCS(=O)(=O)N1CCC2(CN(c3ccsc3)C(=O)CN2C)C1` (configuration not stated), -21.1%.
For the molecule `Cc1cccc2nc(CN3CCCC(Cn4ccnn4)C3)cc(=O)n12` (configuration not stated), the cytotoxicity at 10 µM worked out at 3.23%.
The result for `COc1ccccc1CCN(C)Cc1nc(N)nc(N(C)C)n1` reads 6.96%; that for `Cn1ccnc1C(=O)N1CCCC(Cn2cc(CO)nn2)C1` (configuration not stated), -1.88%; that for `COCCNC(=O)c1cc(OC)c2ccoc2c1`, -2.49%.
For the molecule `Cn1ccnc1CN1CCC2(CC1)CN(CC1CC1)C(=O)CO2`, the cytotoxicity at 10 µM amounted to 1.7%.
As for `COCCNC(=O)c1cc(C2CC2)nc2onc(C3CCNC3)c12` (configuration not stated), the cytotoxicity at 10 µM is 7.55%.
The result for `O=C(Cc1ccccc1F)NCCN1CCOCC1` reads -46.1%.
To `COc1ccc(-c2noc(C(N)CCSC)n2)cc1` (configuration not stated) belongs -7.27%; to `Cc1nnc(CN(C)C2CCN(CCc3ccccn3)CC2)o1`, 1.04%.
To `COc1ccccc1CN1C(=O)O[C@@H]2CN(CC3CC3)C[C@@H]21` belongs 1.35%; to `Cc1csc(C(C#N)C(=O)NCc2cccnc2)n1` (configuration not stated), 9.6%.
On to `O=C(c1ccco1)N1CCOCC2(C1)CN(c1ccoc1)C(=O)CO2` (configuration not stated), for which the cytotoxicity at 10 µM was -6.04%.
Take `CCC(C)N(Cc1cccnc1)C(=O)c1ncccc1O` (configuration not stated): the cytotoxicity at 10 µM amounted to 14.9%.
For the molecule `CCc1cc(NCC(O)CN2CCCCC2)ncn1` (configuration not stated), the cytotoxicity at 10 µM is -0.714%.
To `COc1c(Cl)cc(Cl)cc1CN1CCC(C(N)=O)C1` (configuration not stated) belongs 11.9%; to `Cn1cc(-c2cnc(N3CCOCC3)nc2)cc1C(=O)NCCC#N`, -83.9%.
To `Cn1nccc1C(=O)N1C[C@@H]2CC[C@H](Oc3cccc(F)c3)[C@@H]2C1` belongs -13.8%.
As for `O=C(Nc1cnccn1)[C@H]1CO[C@H]2CCN(c3ncc(F)cn3)C[C@H]2C1`, the cytotoxicity at 10 µM was 1.2%.
`CC(CN1CCCCCC1)NCc1cc(-c2ccco2)on1` (configuration not stated): the cytotoxicity at 10 µM worked out at 1.56%.
To `COc1ncccc1C(=O)N1CC(c2nc(-c3cccs3)no2)C1` belongs -21.5%.
As to `O=C(c1cnc(O)cc1O)N1CCCC(CCc2ccccc2F)C1` (configuration not stated), the cytotoxicity at 10 µM is -2.24%.
With `Cc1nc(N2CCN3CCCCC3C2)nc2cc(S(C)(=O)=O)ccc12` (configuration not stated), the cytotoxicity at 10 µM is -6.25%.
